Test results taken from ChEMBL document CHEMBL2010770, “Dimeric 3,5-bis(benzylidene)-4-piperidones: a novel cluster of tumour-selective cytotoxins possessing multidrug-resistant properties” (Eur J Med Chem, 2012).
Calls of active or inactive are those of the source. No cut-off for these calls is given here.

Key:
[1] = Cytotoxicity against human HPLF cells after 48 hrs; assay type: cell-based
Procedure, shortened: (§1)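 Cells were exposed to a dose range for 48 h, following a literature method. CC50 was read from the dose–response curve.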

COLO 205 = assay: Cytotoxicity against human COLO205 cells; assay type: functional, cell-based
Procedure, shortened: (§2)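 Human colon cancer and leukaemia line panel. Compounds tested from 10^-4 to 10^-8 M, and IC50 values determined.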

HCC 2998 = assay: Cytotoxicity against human HCC2998 cells; assay type: functional, cell-based; procedure, shortened: as §2
HCT-116 [2] = assay: Cytotoxicity against human HCT116 cells; assay type: functional, cell-based; procedure, shortened: as §2
HCT-15 = assay: Cytotoxicity against human HCT15 cells; assay type: functional, cell-based; procedure, shortened: as §2
HT-29 = assay: Cytotoxicity against human HT-29 cells; assay type: functional, cell-based; procedure, shortened: as §2
KM12 = assay: Cytotoxicity against human KM12 cells; assay type: functional, cell-based; procedure, shortened: as §2
SW-620 = assay: Cytotoxicity against human SW620 cells; assay type: functional, cell-based; procedure, shortened: as §2
HL-60(TB) = assay: Cytotoxicity against human HL-60(TB) cells; assay type: functional, cell-based; procedure, shortened: as §2
K562 = assay: Cytotoxicity against human K562 cells; assay type: functional, cell-based; procedure, shortened: as §2
RPMI-8226 = assay: Cytotoxicity against human RPMI8226 cells; assay type: functional, cell-based; procedure, shortened: as §2
HSC-2 [3] = assay: Induction of apoptosis in human HSC2 cells assessed as formation of internucleosomal DNA fragmentation at up to 0.8 uM after 6 hrs; assay type: functional, cell-based
HL-60 [4] = assay: Induction of apoptosis in human HL60 cells assessed as formation of internucleosomal DNA fragmentation at up to 0.8 uM after 6 hrs; assay type: functional, cell-based
HSC-2 [5] = assay: Induction of apoptosis in human HSC2 cells assessed as formation of internucleosomal DNA fragmentation at up to 0.8 uM after 24 hrs; assay type: functional, cell-based
HL-60 [6] = assay: Induction of apoptosis in human HL60 cells assessed as formation of internucleosomal DNA fragmentation at up to 0.8 uM after 24 hrs; assay type: functional, cell-based
HL-60 [7] = assay: Induction of apoptosis in human HL60 cells assessed as increase of PARP1 cleavage at 0.2 uM after 6 hrs by Western blot analysis; assay type: functional, cell-based
Procedure, shortened: (§3)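 HSC-2 cells were treated at 0.4 µM and HL-60 cells at 0.2 µM. Cells were washed in ice-cold PBS and lysed in HEPES pH 7.4/Triton X-100 buffer with phosphatase and protease inhibitors. Lysates were run on 8% SDS-PAGE and transferred to PVDF. Blots were blocked in 5% milk and probed with anti-cleaved PARP1 and anti-β-actin, then HRP-conjugated secondary antibodies.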

HSC-2 [8] = assay: Induction of apoptosis in human HSC2 cells assessed as increase of PARP1 cleavage at 0.4 uM after 12 hrs by Western blot analysis; assay type: functional, cell-based; procedure, shortened: as §3
HSC-2 [9] = assay: Induction of apoptosis in human HSC2 cells assessed as increase of caspase-3 activation using DEVD-pnitroanilide as substrate after 6 hrs; assay type: functional, cell-based
Procedure, shortened: (§4)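 HSC-2 and HL-60 cells were exposed for up to 6 h and then lysed. Lysates were mixed with DEVD-p-nitroanilide and incubated at 37 °C for 2 h. Released p-nitroanilide was read at 405 nm.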

HL-60 [10] = assay: Induction of apoptosis in human HL60 cells assessed as increase of caspase-3 activation using DEVD-pnitroanilide as substrate after 6 hrs; assay type: functional, cell-based; procedure, shortened: as §4
HCT-116 [11] = assay: Cell cycle arrest in human HCT116 cells assessed as accumulation at G0/G1 phase at 1 uM after 48 hrs using propidium iodide staining by flow cytometry (reference value: 92.07%); assay type: functional
HCT-116 [12] = assay: Cell cycle arrest in human HCT116 cells assessed as accumulation at S phase at 1 uM after 48 hrs using propidium iodide staining by flow cytometry (reference value: 3.19%); assay type: functional
HCT-116 [13] = assay: Cell cycle arrest in human HCT116 cells assessed as accumulation at G2/M phase at 1 uM after 48 hrs using propidium iodide staining by flow cytometry (reference value: 4.75%); assay type: functional
[14] = biological target: T1, ATP-dependent translocase ABCB1 (Homo sapiens, UniProt P08183); assay: Inhibition of human MDR1-mediated multidrug resistant in mouse L5178Y cells at 4 uM treated 10 mins before rhodamine 123 challenge measured after 20 mins relative to control; assay type: cell-based
Procedure, shortened: (§5)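 Compounds in DMSO were added at room temperature to mdr1-transfected and parental L5178Y cells. After 10 min, rhodamine 123 was added, followed by 20 min at 37 °C. Cellular rhodamine fluorescence was measured and expressed as fluorescence activity ratio (FAR); FAR >1 indicates MDR reversal.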

[15] = biological target: T1, ATP-dependent translocase ABCB1; assay: Inhibition of human MDR1-mediated multidrug resistant in mouse L5178Y cells at 40 uM treated 10 mins before rhodamine 123 challenge measured after 20 mins relative to control; assay type: cell-based; procedure, shortened: as §5
MOLT-4 = assay: Growth inhibition of human Molt4/C8 cells; assay type: functional, cell-based
CCRF-CEM = assay: Growth inhibition of human CEM cells; assay type: functional, cell-based
L1210 = assay: Growth inhibition of mouse L1210 cells; assay type: functional, cell-based
HSC-2 [16] = assay: Cytotoxicity against human HSC2 cells after 48 hrs; assay type: functional; conditions: HSC-2, 48 h
Procedure, shortened: (§6)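 Human HSC-2, HSC-3, HSC-4 squamous carcinoma and HL-60 promyelocytic leukaemia cells incubated with compound for 48 h. CC50, the concentration killing 50% of cells, read from a dose–response curve.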

HSC-2 [17] = assay: Selectivity index, ratio of CC50 for human normal cells to CC50 for human HSC2 cells; assay type: functional
HSC-3 [18] = assay: Cytotoxicity against human HSC3 cells after 48 hrs; assay type: functional; conditions: HSC-3, 48 h; procedure, shortened: as §6
HSC-3 [19] = assay: Selectivity index, ratio of CC50 for human normal cells to CC50 for human HSC3 cells; assay type: functional
HSC-4 [20] = assay: Cytotoxicity against human HSC4 cells after 48 hrs; assay type: functional; conditions: HSC-4, 48 h; procedure, shortened: as §6
HSC-4 [21] = assay: Selectivity index, ratio of CC50 for human normal cells to CC50 for human HSC4 cells; assay type: functional
HL-60 [22] = assay: Cytotoxicity against human HL60 cells after 48 hrs; assay type: functional; conditions: HL-60, 48 h; procedure, shortened: as §6
HL-60 [23] = assay: Selectivity index, ratio of CC50 for human normal cells to CC50 for human HL60 cells; assay type: functional
[24] = Cytotoxicity against human HGF cells after 48 hrs; assay type: cell-based; procedure, shortened: as §1
HCT-116 [25] = assay: Cell cycle arrest in human HCT116 cells assessed as accumulation at G0/G1 phase at 16 uM after 48 hrs using propidium iodide staining by flow cytometry (reference value: 92.07%); assay type: functional
HCT-116 [26] = assay: Cell cycle arrest in human HCT116 cells assessed as accumulation at S phase at 16 uM after 48 hrs using propidium iodide staining by flow cytometry (reference value: 3.19%); assay type: functional
HCT-116 [27] = assay: Cell cycle arrest in human HCT116 cells assessed as accumulation at G2/M phase at 16 uM after 48 hrs using propidium iodide staining by flow cytometry (reference value: 4.75%); assay type: functional

T1 sequence (P08183 whole entry): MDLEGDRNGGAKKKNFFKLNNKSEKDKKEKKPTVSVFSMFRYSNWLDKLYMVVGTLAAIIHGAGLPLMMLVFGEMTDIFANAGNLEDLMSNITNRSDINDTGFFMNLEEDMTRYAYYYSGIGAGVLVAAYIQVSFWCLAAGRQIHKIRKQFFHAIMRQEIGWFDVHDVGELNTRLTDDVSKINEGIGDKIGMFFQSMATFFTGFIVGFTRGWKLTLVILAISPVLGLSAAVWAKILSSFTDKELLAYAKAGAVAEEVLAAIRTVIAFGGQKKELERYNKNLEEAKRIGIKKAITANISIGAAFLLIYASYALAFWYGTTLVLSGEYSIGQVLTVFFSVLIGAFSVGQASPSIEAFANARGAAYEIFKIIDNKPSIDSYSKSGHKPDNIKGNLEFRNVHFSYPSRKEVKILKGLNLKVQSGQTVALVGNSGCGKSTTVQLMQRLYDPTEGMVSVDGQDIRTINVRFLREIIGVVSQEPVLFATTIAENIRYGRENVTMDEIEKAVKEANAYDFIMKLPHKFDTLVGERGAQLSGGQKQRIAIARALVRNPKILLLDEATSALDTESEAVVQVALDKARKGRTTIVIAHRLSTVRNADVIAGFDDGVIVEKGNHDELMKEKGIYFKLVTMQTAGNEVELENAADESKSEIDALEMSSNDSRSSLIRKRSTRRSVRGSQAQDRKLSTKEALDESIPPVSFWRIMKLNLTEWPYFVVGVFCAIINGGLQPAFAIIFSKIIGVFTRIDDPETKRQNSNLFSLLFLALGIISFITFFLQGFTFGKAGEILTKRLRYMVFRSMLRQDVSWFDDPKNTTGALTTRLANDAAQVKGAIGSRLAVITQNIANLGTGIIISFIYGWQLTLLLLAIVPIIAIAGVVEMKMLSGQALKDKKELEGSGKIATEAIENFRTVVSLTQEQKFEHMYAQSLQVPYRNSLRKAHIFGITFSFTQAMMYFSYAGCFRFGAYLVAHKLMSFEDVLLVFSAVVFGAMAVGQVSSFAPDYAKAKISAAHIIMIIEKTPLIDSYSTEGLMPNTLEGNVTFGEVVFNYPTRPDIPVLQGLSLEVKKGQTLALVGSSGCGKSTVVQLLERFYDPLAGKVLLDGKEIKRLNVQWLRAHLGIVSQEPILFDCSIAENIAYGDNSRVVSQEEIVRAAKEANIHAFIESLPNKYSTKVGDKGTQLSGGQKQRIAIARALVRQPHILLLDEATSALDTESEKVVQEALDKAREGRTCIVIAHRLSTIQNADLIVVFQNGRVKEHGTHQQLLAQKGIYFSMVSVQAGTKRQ

O=C1/C(=C/c2ccccc2)CN(C(=O)CC(=O)N2C/C(=C\c3ccccc3)C(=O)/C(=C/c3ccccc3)C2)C/C1=C\c1ccccc1
CC50 at 48 h [1]: 1300 nM | IC50 (COLO 205): 160 nM | IC50 (HCC 2998): 170 nM | IC50 (HCT-116 [2]): 30 nM | IC50 (HCT-15): 170 nM | IC50 (HT-29): 50 nM | IC50 (KM12): 130 nM | IC50 (SW-620): 50 nM | IC50 (HL-60(TB)): 290 nM | IC50 (K562): 50 nM | IC50 (RPMI-8226): 130 nM | Activity (HSC-2 [3]): inactive | Activity (HL-60 [4]): Active | Activity (HSC-2 [5]): Active | Activity (HL-60 [6]): Active | Activity (HL-60 [7]): Active | Activity (HSC-2 [8]): Active | Activity (HSC-2 [9]): Active | Activity (HL-60 [10]): Active | Activity (HCT-116 [11]): 31.54% | Activity (HCT-116 [12]): 43.46% | Activity (HCT-116 [13]): 25.01% | Ratio [14]: 35.3 | Ratio [15]: 53.3 | growth inhibition (GI) (MOLT-4): Active | growth inhibition (GI) (CCRF-CEM): Active | growth inhibition (GI) (L1210): Active | CC50 (HSC-2 [16]): 50 nM | Ratio (HSC-2 [17]): 18.4 | CC50 (HSC-3 [18]): 46 nM | Ratio (HSC-3 [19]): 20 | CC50 (HSC-4 [20]): 84 nM | Ratio (HSC-4 [21]): 11 | CC50 (HL-60 [22]): 46 nM | Ratio (HL-60 [23]): 20 | CC50 at 48 h [24]: 1100 nM

COc1cc(/C=C/C(=O)CC(=O)/C=C/c2ccc(O)c(OC)c2)ccc1O [CURCUMIN]
Activity (HCT-116 [25]): 48.97% | Activity (HCT-116 [26]): 5.62% | Activity (HCT-116 [27]): 45.42%
